Laboratory results: publication PMC3253552 (Biochemical and Biophysical Research Communications, 2011)
Bridge positions count the residues as written; N and C are the ends. Square brackets hold non-standard residues; d marks the D form. Peptide text beside a SMILES is read from it. R8 = C=CCCCCCC[C@@](C)(N)C(=O)O; S5 = C=CCCC[C@](C)(N)C(=O)O

Key:
pepsin = experiment: Peptide proteolysis by pepsin, loss of intact peptide by MALDI-TOF MS; format: in vitro ADME; details: for susceptibility to proteolysis by pepsin (in words): pepsin 0.5 μg/ml, 10% acetic acid pH 2, peptide 500 μg/ml, 37°C, MALDI-TOF MS; for remaining at 24 h, 500 μg/ml: pepsin, pH 2
chymotrypsin = experiment: Peptide proteolysis by chymotrypsin, loss of intact peptide by MALDI-TOF MS; format: in vitro ADME; details: pH 7
human ABCA1 = human ABCA1 (Homo sapiens, UniProt O95477); experiment: Cholesterol efflux from ABCA1 transfected BHK cells; format: cell-based; details: [3H] cholesterol, 18 h with peptide
Sequence of human ABCA1 (O95477 whole entry): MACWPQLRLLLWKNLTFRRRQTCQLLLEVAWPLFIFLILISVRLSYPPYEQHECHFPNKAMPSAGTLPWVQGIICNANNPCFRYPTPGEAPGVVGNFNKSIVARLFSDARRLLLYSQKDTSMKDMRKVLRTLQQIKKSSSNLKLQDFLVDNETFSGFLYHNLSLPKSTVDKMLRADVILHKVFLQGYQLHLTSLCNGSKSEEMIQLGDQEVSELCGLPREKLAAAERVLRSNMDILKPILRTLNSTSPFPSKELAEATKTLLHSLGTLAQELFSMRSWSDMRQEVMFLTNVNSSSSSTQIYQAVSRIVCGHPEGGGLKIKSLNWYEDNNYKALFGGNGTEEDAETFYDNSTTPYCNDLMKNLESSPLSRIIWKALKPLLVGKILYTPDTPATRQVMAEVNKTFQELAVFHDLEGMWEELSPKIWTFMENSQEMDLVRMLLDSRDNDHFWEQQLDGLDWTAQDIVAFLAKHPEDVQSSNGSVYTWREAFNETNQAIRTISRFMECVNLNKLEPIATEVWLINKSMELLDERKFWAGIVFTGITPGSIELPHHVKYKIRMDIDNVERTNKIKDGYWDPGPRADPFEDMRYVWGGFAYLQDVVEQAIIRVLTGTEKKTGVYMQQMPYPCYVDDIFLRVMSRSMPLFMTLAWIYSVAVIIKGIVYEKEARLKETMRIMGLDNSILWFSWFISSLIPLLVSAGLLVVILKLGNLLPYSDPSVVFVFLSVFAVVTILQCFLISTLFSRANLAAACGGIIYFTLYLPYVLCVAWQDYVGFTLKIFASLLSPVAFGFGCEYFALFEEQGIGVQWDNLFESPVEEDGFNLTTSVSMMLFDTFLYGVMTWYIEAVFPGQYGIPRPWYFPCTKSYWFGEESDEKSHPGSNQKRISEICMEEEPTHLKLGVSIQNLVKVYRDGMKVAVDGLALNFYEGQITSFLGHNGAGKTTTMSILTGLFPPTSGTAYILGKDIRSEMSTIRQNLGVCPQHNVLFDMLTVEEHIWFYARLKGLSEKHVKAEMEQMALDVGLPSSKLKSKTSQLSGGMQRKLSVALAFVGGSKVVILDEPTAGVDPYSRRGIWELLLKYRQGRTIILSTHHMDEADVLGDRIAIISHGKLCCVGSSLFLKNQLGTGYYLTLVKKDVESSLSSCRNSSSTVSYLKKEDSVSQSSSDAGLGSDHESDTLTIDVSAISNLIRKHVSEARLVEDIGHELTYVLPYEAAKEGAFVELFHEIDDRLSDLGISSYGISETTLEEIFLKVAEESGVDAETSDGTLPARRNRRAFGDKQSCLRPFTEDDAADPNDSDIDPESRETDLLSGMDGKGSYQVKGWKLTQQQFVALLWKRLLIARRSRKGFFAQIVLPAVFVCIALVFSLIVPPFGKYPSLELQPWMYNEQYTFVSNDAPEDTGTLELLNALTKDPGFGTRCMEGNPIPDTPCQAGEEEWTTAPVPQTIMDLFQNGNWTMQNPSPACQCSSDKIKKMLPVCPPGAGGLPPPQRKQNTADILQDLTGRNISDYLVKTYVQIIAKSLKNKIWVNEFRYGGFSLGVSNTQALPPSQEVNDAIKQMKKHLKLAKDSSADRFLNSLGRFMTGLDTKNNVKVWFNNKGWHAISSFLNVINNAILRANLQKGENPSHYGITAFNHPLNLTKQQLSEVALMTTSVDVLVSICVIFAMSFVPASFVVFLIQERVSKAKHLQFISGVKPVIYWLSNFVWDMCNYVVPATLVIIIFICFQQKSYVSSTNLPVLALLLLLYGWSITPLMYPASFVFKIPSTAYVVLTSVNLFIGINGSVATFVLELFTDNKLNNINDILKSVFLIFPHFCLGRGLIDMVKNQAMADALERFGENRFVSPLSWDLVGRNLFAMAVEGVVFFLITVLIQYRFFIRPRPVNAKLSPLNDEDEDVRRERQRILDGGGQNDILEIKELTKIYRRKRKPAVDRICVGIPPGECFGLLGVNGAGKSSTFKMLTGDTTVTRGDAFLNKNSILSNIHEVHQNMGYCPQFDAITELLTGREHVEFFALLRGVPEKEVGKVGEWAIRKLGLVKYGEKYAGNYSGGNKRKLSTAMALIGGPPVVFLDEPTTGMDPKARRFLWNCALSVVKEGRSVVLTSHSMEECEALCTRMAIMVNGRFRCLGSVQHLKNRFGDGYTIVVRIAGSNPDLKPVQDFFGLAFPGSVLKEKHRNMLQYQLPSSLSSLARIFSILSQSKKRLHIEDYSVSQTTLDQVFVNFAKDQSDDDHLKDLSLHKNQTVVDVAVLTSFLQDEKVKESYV

[1] = CD spectroscopy of peptide helicity and thermostability; format: physicochemical; details: peptide 0.1 mg/mL in sodium phosphate buffer pH 7.4, 24°C
How it was run: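 Peptide at 0.1 mg/mL in sodium phosphate buffer, pH 7.4, in a quartz cuvette with 0.2 cm path length. Far-UV CD spectra were scanned from 185 to 240 nm at 24°C. Signal was normalised to mean residue ellipticity to estimate helical content. For thermostability, ellipticity was followed while temperature was raised from 10 to 90°C.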

[2] = cited from earlier work

| Compound | susceptibility to proteolysis by pepsin (in words) (pepsin) | remaining at 24 h, 500 μg/ml (pepsin) | remaining at 24 h, 500 μg/ml (chymotrypsin) | increase in cholesterol efflux by the ABCA1 transporter compared to A10 (human ABCA1) | helicity in aqueous buffer at 24°C [1] | helicity when associated with lipids ([2]; apoA-I associated with lipids) | helicity in the lipid-free state ([2]; lipid-free apoA-I) |
| --- | --- | --- | --- | --- | --- | --- | --- |
| CC(=O)N[C@H](C(=O)N[C@@H](CC(C)C)C(=O)N[C@@H](CC(=O)O)C(=O)N[C@@H](CO)C(=O)N[C@@H](Cc1ccccc1)C(=O)N[C@@H](CCCCN)C(=O)N[C@H](C(=O)N[C@@H](CO)C(=O)N[C@@]1(C)CCCC=CCCC[C@@](C)(C(=O)N[C@@H](CCC(=O)O)C(=O)N[C@@H](CCC(=O)O)C(=O)N[C@@H](Cc2ccc(O)cc2)C(=O)N[C@H](C(=O)N[C@@H](CCCCN)C(=O)N[C@@H](CCCCN)C(=O)N[C@@H](CC(C)C)C(=O)N[C@@H](CC(N)=O)C(=O)N[C@H](C(=O)N[C@@H](CCC(N)=O)C(N)=O)[C@@H](C)O)[C@@H](C)O)NC(=O)[C@H](C)NC(=O)[C@H](CO)NC(=O)[C@H](CC(C)C)NC1=O)C(C)C)C(C)C [S1A10] (Ac-VLDSFKVS[S5]LSA[S5]EEYTKKLNTQ-NH2; staple 9-13) | resistant to proteolysis | 0.4% | 0.6% | > 10 fold | 62% |  |  |
| CC(=O)N[C@H](C(=O)N[C@@H](CC(C)C)C(=O)N[C@@H](CC(=O)O)C(=O)N[C@@H](CO)C(=O)N[C@@H](Cc1ccccc1)C(=O)N[C@@H](CCCCN)C(=O)N[C@H](C(=O)N[C@@H](CO)C(=O)N[C@]1(C)CCCCCCC=CCCC[C@@](C)(C(=O)N[C@H](C(=O)N[C@@H](CCCCN)C(=O)N[C@@H](CCCCN)C(=O)N[C@@H](CC(C)C)C(=O)N[C@@H](CC(N)=O)C(=O)N[C@H](C(=O)N[C@@H](CCC(N)=O)C(N)=O)[C@@H](C)O)[C@@H](C)O)NC(=O)[C@H](CCC(=O)O)NC(=O)[C@H](CCC(=O)O)NC(=O)[C@H](CC(C)C)NC(=O)[C@H](C)NC(=O)[C@H](CO)NC(=O)[C@H](CC(C)C)NC1=O)C(C)C)C(C)C [S2A10] (Ac-VLDSFKVS[R8]LSALEE[S5]TKKLNTQ-NH2; staple 9-16) | resistant to proteolysis | 12.2% | 3.8% | > 10 fold | 97% |  |  |
| apoA-I: full length apolipoprotein, the main protein on High Density Lipoproteins |  |  |  |  |  | over 67% | about 48% |
